Measurements: paper PMC6060173 (The Lancet. Infectious Diseases, 2018)
Where two headings read alike, the source gives them in different places.

What was measured:
Plasmodium falciparum [1] = experiment: Asexual parasite clearance parameters; format: in vivo; conditions: P falciparum
In short: (§1)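 Parasitaemia was counted by microscopy before one oral dose of the test compound and every 4 h over days 0–3. If two consecutive negative readings were not reached, the stay was extended to 7 days with counts every 6 h until clearance. Clearance kinetics, including lag time before parasite decline, followed WWARN statistical procedures. Kaplan-Meier analyses used a modified ITT population.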

[2] = Pharmacokinetics in malaria patients; format: in vivo, human
In short: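 A further sample was taken on day 5 or 7, depending on day-3 parasitaemia. Later samples were taken on days 10–11, 14, 17–18, 21, 24–25, 28 and 35. Parameters were AUC0-t, AUC0-168, AUC0-inf, Cmax, tmax, t1/2, C168h and λinf.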

P falciparum [3] = conditions: single dose of 400 mg administered 1 day before parasite challenge; cited from earlier work
[4] = tested on: Plasmodium falciparum DHODH; conditions: cited from earlier work
[5] = cited from earlier work
[6] = tested on: P falciparum and P vivax field isolates; conditions: ex-vivo; cited from earlier work
Plasmodium vivax [7] = experiment: Gametocytaemia by microscopy; format: in vivo; conditions: cohort 2b, P vivax, 600 mg
In short: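 Patients with P vivax malaria received one oral dose of the test compound: 400 mg in cohort 1b or 600 mg in cohort 2b. Gametocytaemia was assessed by microscopy throughout the 28-day follow-up. The measure was conversion from microscopy-negative at the start of treatment to gametocyte-positive.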

Plasmodium vivax [8] = experiment: Phase 2a single-dose efficacy: crude cure, thick blood smear microscopy; format: in vivo
In short: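 P vivax patients (1000–35 000 asexual parasites per μL) received one oral dose of 400, 600 or 800 mg. Crude cure meant clearance of asexual parasites within 7 days with no later recurrence, read by thick smear microscopy without PCR adjustment. It was scored at day 14, and cure at day 28. Rescue treatment was given if parasites remained at day 7. Analysis used ITT and per-protocol populations.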

P falciparum [9] = conditions: for a 60 kg patient; cited from earlier work
[10] = 12-lead and Holter ECG safety analysis in malaria patients; format: in vivo, human
In short: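 Adults with uncomplicated malaria (18–70 years, 45–90 kg) received one oral dose of the test compound in suspension, ideally fasted. QT interval was corrected by Fridericia (QTcF) and compared with baseline. PR and QRS intervals were also recorded during the study.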

Plasmodium falciparum [11] = experiment: Phase 2a single-dose efficacy: PCR-adjusted ACPR, thick blood smear microscopy; format: in vivo; conditions: P falciparum
In short: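 P falciparum patients (1000–35 000 asexual parasites per μL) received one oral dose of 400 or 250 mg. Treatment failure was read by thick blood smear microscopy; the first cohort initially used quantitative PCR. PCR adjustment distinguished recrudescence from new infection. ACPR was scored at days 14 and 28. ITT included all dosed patients; per-protocol excluded those who vomited, took other medication, had protocol violations or lacked data.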

P. falciparum = experiment: MIC/MPC estimate from nadir of parasitaemia in recrudescing patients; format: in vivo, Plasmodium falciparum; conditions: 400 mg
Plasmodium vivax [12] = experiment: Asexual parasite clearance parameters; format: in vivo; conditions: P vivax
In short: as §1

[13] = Adverse events in malaria patients; format: in vivo, human
In short: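 Patients received one oral dose of the test compound in suspension: 400 or 250 mg for P falciparum, and 400, 600 or 800 mg for P vivax. They were kept in clinic with checks every 4 h over days 0–3. Safety follow-up lasted 35 days. Safety was analysed in all patients who received at least one dose.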

PvDHODH enzyme = conditions: truncated recombinant enzymes; cited from earlier work
[14] = tested on: P. falciparum Dd2 B2 clone; conditions: dhodh Gly181Cys mutation; cited from earlier work
[15] = cohort 1a (n=13), P falciparum, 400 mg
[16] = cohort 1b (n=5), P vivax, 400 mg
[17] = cohort 2a (n=11), P falciparum, 250 mg
[18] = cohort 2b (n=9), P vivax, 600 mg
[19] = cohort 3b (n=7), P vivax, 800 mg

Structure (SMILES): Cc1cc(Nc2ccc(S(F)(F)(F)(F)F)cc2)n2nc(C(C)(F)F)nc2n1 [DSM265]
- Profiles with lag (Plasmodium falciparum [1]; cohort 1a, 400 mg, 8 profiles analysed): 4
- Profiles with lag (Plasmodium falciparum [1]; cohort 2a, 250 mg, 7 profiles analysed): 5
- dose proportionality based on Cmax and AUC0-∞ ([2]; P falciparum patients, 250 mg or 400 mg): dose proportional
- dose proportionality of exposure ([2]; P vivax patients, 400 mg to 800 mg): slightly subproportional
- Tmax ([2]; human, plasma, oral, tmax, seen for the other patients): 6 to 8 h
- protection from infection (P falciparum [3]): complete protection
- in-vitro selectivity for Plasmodium falciparum DHODH over its human ortholog [4]: very high
- duration of effectiveness (pharmacokinetic profile) ([5]; after a single oral dose in the range of 200–400 mg): more than 8 days
- tolerability ([5]; healthy participants, single doses of ≤1200 mg): generally well tolerated
- efficacy for P falciparum compared with P vivax [6]: five-times better
- patients negative for gametocytaemia at baseline who became positive (Plasmodium vivax [7]): 13%
- patients achieving crude cure at day 14 (Plasmodium vivax [8]; P vivax, 400 mg, ITT (five patients)): none
- patients achieving crude cure at day 14 (Plasmodium vivax [8]; P vivax, 400 mg, per-protocol (four patients)): none
- patients achieving crude cure at day 14 (Plasmodium vivax [8]; P vivax, 600 mg, ITT): 33%
- patients achieving crude cure at day 14 (Plasmodium vivax [8]; P vivax, 600 mg, per-protocol): 50%
- patients achieving crude cure at day 14 (Plasmodium vivax [8]; P vivax, 800 mg, ITT): 14%
- patients achieving crude cure at day 14 (Plasmodium vivax [8]; P vivax, 800 mg, per-protocol): 25%
- patients achieving a cure at day 28 (Plasmodium vivax [8]; P vivax, all doses): No patients
- P vivax clearance (Plasmodium vivax [8]; within the first 100 h, doses of 600 mg and 800 mg): 99–100%
- predicted efficacious single curative dose (P falciparum [9]): 340 mg
- values for QTcF recorded ([10]; in a few patients): 450 to 500 ms
- QTcF changes from baseline ([10]; more patients with P falciparum than P vivax): 30 to 60 ms
- patients achieving ACPR at day 28 (Plasmodium falciparum [11]; 250 mg, ITT): 55%
- patients achieving PCR-adjusted ACPR at day 14 (Plasmodium falciparum [11]; 250 mg, ITT): 73%
- patients achieving ACPR at day 28 (Plasmodium falciparum [11]; 250 mg, per-protocol): 60%
- patients achieving PCR-adjusted ACPR at day 14 (Plasmodium falciparum [11]; 250 mg, per-protocol): 80%
- patients achieving PCR-adjusted ACPR at day 14 (Plasmodium falciparum [11]; 400 mg single oral dose, per-protocol): 100%
- patients achieving ACPR at day 28 (Plasmodium falciparum [11]; 400 mg, ITT): 69%
- patients achieving PCR-adjusted ACPR at day 14 (Plasmodium falciparum [11]; 400 mg, ITT): 85%
- patients achieving ACPR at day 28 (Plasmodium falciparum [11]; 400 mg, per-protocol): 89%
- estimated duration of exposure greater than the minimum parasiticidal concentration (P. falciparum): around 10 days
- Profiles with lag (Plasmodium vivax [12]; cohort 1b, 400 mg, 4 profiles analysed): 3
- Profiles with lag (Plasmodium vivax [12]; cohort 2b, 600 mg, 9 profiles analysed): 3
- Profiles with lag (Plasmodium vivax [12]; cohort 3b, 800 mg, 6 profiles analysed): 1
- patients with headache ([13]; all 45 patients): 40%
- patients with pyrexia ([13]; all 45 patients): 44%
- abnormal haematology laboratory results considered clinically significant ([13]; all patients): No patients
- treatment-related serious adverse events or adverse events leading to study discontinuation ([13]; all patients): no patients
- Adverse event of special interest [13, 15]: 2 (15%) number of patients (%)
- Any adverse event [13, 15]: 10 (77%) number of patients (%)
- Serious adverse event [13, 15]: 0 number of patients (%)
- Severe adverse event [13, 15]: 0 number of patients (%)
- Treatment-related adverse event [13, 15]: 3 (23%) number of patients (%)
- Adverse event of special interest [13, 16]: 0 number of patients (%)
- Any adverse event [13, 16]: 4 (80%) number of patients (%)
- Serious adverse event [13, 16]: 0 number of patients (%)
- Severe adverse event [13, 16]: 1 (20%) number of patients (%)
- Treatment-related adverse event [13, 16]: 1 (20%) number of patients (%)
- Adverse event of special interest [13, 17]: 3 (27%) number of patients (%)
- Any adverse event [13, 17]: 7 (64%) number of patients (%)
- Serious adverse event [13, 17]: 1 (9%) number of patients (%)
- Severe adverse event [13, 17]: 2 (18%) number of patients (%)
- Treatment-related adverse event [13, 17]: 2 (18%) number of patients (%)
- Adverse event of special interest [13, 18]: 1 (11%) number of patients (%)
- Any adverse event [13, 18]: 7 (78%) number of patients (%)
- Serious adverse event [13, 18]: 0 number of patients (%)
- Severe adverse event [13, 18]: 0 number of patients (%)
- Treatment-related adverse event [13, 18]: 0 number of patients (%)
- Adverse event of special interest [13, 19]: 0 number of patients (%)
- Any adverse event [13, 19]: 6 (86%) number of patients (%)
- Serious adverse event [13, 19]: 0 number of patients (%)
- Severe adverse event [13, 19]: 0 number of patients (%)
- Treatment-related adverse event [13, 19]: 0 number of patients (%)
- tolerability ([13]; single oral dose 250-800 mg, all patients): well tolerated
- IC50 for the PvDHODH enzyme relative to PfDHODH (PvDHODH enzyme): two times higher
- reduction in potency [14]: 26 times

Structure (SMILES): Cc1cc(Nc2ccc(C(F)(F)F)nc2)n2nc(C(C)(F)F)nc2n1 [DSM421, reference compound]
- efficacy for P falciparum compared with P vivax [6]: equal efficacy
